Results gathered from unrelated publications.
Each line is one published result; the experiments were not run side by side.
FLT3: Receptor-type tyrosine-protein kinase FLT3 (FLT3, Homo sapiens, UniProt P36888)
FLT3 N841I: Receptor-type tyrosine-protein kinase FLT3 (FLT3, Homo sapiens, UniProt P36888, N841I)
FLT3 K663Q: Receptor-type tyrosine-protein kinase FLT3 (FLT3, Homo sapiens, UniProt P36888, K663Q)
FLT3 D835Y: Receptor-type tyrosine-protein kinase FLT3 (FLT3, Homo sapiens, UniProt P36888, D835Y)

With `COc1ccc2oc(-c3ccc4nc(N)oc4c3)c/c(=N\c3ccccc3NC(=O)CCN)c2c1` the remaining binding was 108% (FLT3; binding; 1 µM).
For `CN(C)C(=O)c1cc2cnc(Nc3ccc(-c4ccc5c(=O)cc(N6CCOCC6)oc5c4)cc3)nc2n1C1CCCC1`, the remaining binding was 3.9% (FLT3; binding, competition with immobilised ligand; 1 µM).
For `CC#CC(=O)N1CCC[C@H]1c1nc(-c2ccc(C(=O)Nc3ccccn3)cc2)c2c(N)nccn12`, the inhibition was 18% (FLT3 N841I; enzyme activity, inhibitor; 1 µM).
With `CN1CCN(C(=O)c2ccc(NC(=O)Nc3ccc(N(C)c4ccnc(Nc5ccc(CS(C)(=O)=O)cc5)n4)cc3)cc2)CC1` the remaining binding was 0% (FLT3 K663Q; binding; 1 µM).
The inhibition of `C#Cc1cc(-c2cc(Nc3nc(N[C@@H](C)c4ccc(F)cn4)ncc3Cl)n[nH]2)ccc1C=O` is reported as 98.8% (FLT3; enzyme activity, inhibitor; 0.2 µM).
The remaining signal of `C[C@H]1CC[C@H](n2c3cnccc3c3cnc(Nc4ccc5c(n4)CCN(C(=O)CO)C5)nc32)CC1` is reported as 0% (FLT3 N841I; cell-free assay; 1 µM).
`C=CC(=O)N1CCC([C@@H]2CCNc3c(C(N)=O)c(-c4ccc(Oc5ccccc5)cc4)nn32)CC1` gave an inhibition of 81% (FLT3 D835Y; enzyme activity, inhibitor; 1 µM).
For `Cc1cc(S(=O)(=O)N[C@H]2CC[C@H](CN3CCN(c4ccc(C5CCC(=O)NC5=O)cc4F)CC3)CC2)ccc1Nc1ncc(C(F)(F)F)c(N2CCC[C@](C)(O)C2)n1` (stereo partly shown), the remaining binding was 47% (FLT3 N841I; binding, competition with immobilised ligand; 1 µM).
`Cc1n[nH]c2ccc3nc(-c4ccc(C(=O)NCCN(C)C)cc4F)c4c(c3c12)CCCC4` gave a remaining activity of 22% (FLT3; enzyme activity, inhibitor, radiometric; 0.5 µM).
`N#Cc1ccc(NC(=O)Nc2ccccc2)cc1` has a remaining binding of 100% (FLT3; cell-free assay, competition with immobilised ligand; 25 µM).
`COc1ccc2[nH]c3c4[nH]c5ccc(OC)cc5c4c4c(c3c2c1)C(=O)NC4=O` gave a remaining binding of 16% (FLT3 D835Y; binding; 1 µM).
For `C1=C/COCc2cc(ccc2OCCN2CCCC2)Nc2nccc(n2)-c2cccc(c2)COC/1`, the remaining binding was 11% (FLT3 K663Q; binding; 0.1 µM).
For `C[C@]1(O)CCCN(c2nc(Nc3ccc(S(=O)(=O)N[C@H]4CC[C@H](CN5CCN(c6ccc(C7CCC(=O)NC7=O)cc6F)CC5)CC4)cc3F)ncc2C(F)(F)F)C1` (stereo partly shown), the remaining binding was 72% (FLT3 N841I; binding, competition with immobilised ligand; 1 µM).
`CCCCC(=O)Nc1ccc(-c2ccc3ncn(CCC)c(=O)c3c2)cn1` has a remaining binding of 96% (FLT3 D835Y; binding, competition with immobilised ligand; 0.5 µM).
`Cc1ccc(NC(=O)c2ccnc(C(F)(F)F)c2)cc1-c1cc(OCCO)nc(N2CCOCC2)c1` has a remaining binding of 82% (FLT3 N841I; binding; 1 µM).
`O=C1C=C(Nc2ccc(OCc3cn(Cc4ccc(Cl)c(Cl)c4)nn3)cc2)C(=O)c2ccccc21` gave an inhibition of -21% (FLT3; enzyme activity, inhibitor, radiometric; 10 µM).
